According to ChEMBL document CHEMBL1146352, “Synthesis of furopyrazole analogs of 1-benzyl-3-(5-hydroxymethyl-2-furyl)indazole (YC-1) as novel anti-leukemia agents” (2007):
Activity calls are given as the source filed them. No cut-off for these calls is given here.

Legend:
[1] = system: HL-60; assay: Cytotoxicity against HL60 cells by Propidium iodide exclusion assay; format: functional; details: Homo sapiens, read-out: ED50 (the source's name)
In short: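 HL-60 cells seeded at 2.5 × 10⁵ cells/mL and treated at a range of concentrations for 24, 48 and 72 h at 37 °C. Viable cells were scored by propidium iodide exclusion on flow cytometry. Viability is given as the ratio of treated to control cells. ED50 derived; three independent experiments, mean ± SD.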

[2] = system: HL-60 (Homo sapiens); assay: Induction of apoptosis in HL-60 cells after 72 hrs
[3] = system: HL-60; assay: Induction of HL60 cell differentiation assessed as nitroblue tetrazolium reduction activity at 26 uM after 72 hrs; format: functional, Homo sapiens; parameters: scale not given: the % may be the effect or the level left
In short: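 Cells treated 72 h (ATRA co-treatment at 1 µM where stated) were suspended in HBSS at 1 × 10⁶ cells/mL. Mixed with an equal volume of HBSS stock containing 1 mg/ml NBT and 5 µg/mL TPA, then held 30 min at 37 °C. Cells with formazan deposits were counted microscopically, at least 200 cells. Three experiments, each in duplicate.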

[4] = system: HT60; assay: Induction of apoptosis in […] cells at 26 uM after 48 hrs; format: functional, cell-based; details: Homo sapiens
In short: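 HL-60 cells were cultured 72 h or 48 h with compound, with 0.1% (v/v) DMSO as the control. Nuclei were stained with DAPI and examined microscopically (400×) for nuclear shrinkage and chromatin condensation.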

SMILES | EC50 [1] | Activity [2] | Activity [3] | AD50 [4]
Cc1cc2c(o1)c(-c1ccc(C(=O)O)cc1)nn2-c1ccccc1 | > 20 µM | – | – | –
Cc1cc2c(o1)c(-c1ccc(CO)cc1)nn2-c1ccccc1 | > 20 µM | – | – | –
Cc1cc2c(o1)c(-c1ccc(C(=O)O)cc1)nn2Cc1ccccc1 | > 20 µM | – | – | –
OCc1ccc(-c2nn(Cc3ccccc3)c3ccccc23)o1 | – | inactive | 3.56% | Active
